Many of the other results were omitted from the sample, so hits are more common in it than they were.
CTSL1 counter – blocks F. hepatica cathepsin L1 in PFM18AAP counter-screen | recombinant F. hepatica cathepsin L1, Z-Leu-Arg-MCA fluorescence | inhibition, % at 5.96 µM | 300,000 compounds, 0.49% hits | AID 1906;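 active means inhibition above the mean of all tested compounds plus 3 SD, set per screening campaign, cut at about 17% in these data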;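 further: 0% = plate median of test compound wells and 100% = 1 µM Z-Phe-Ala-diazomethylketone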
UPR XBP1 act – adaptive UPR (XBP1) activation; CHO-XBP1 luciferase reporter, IRE1-XBP1 UPR activation, luminescence; percent of tunicamycin response, DMSO as zero; activation, % at 20 µM; 330,000 compounds, 0.33% hits; AID 463104;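 active means versus positive control, 20 µM dose yields 30% or more activation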;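 further: 100% = tunicamycin at 10 µg/mL and 0% = DMSO only wells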
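Material – CHO cell line with stable XBP1 luciferase reporter · Buffer or medium – F12 plus 10% FBS · Compound – single point, 20 µM final compound, 1% DMSO · Schedule – 16-18 h cell attachment at 37 °C, then 6 h compound exposure · Signal – Steady-Glo luminescence read · Benchmarks – high control tunicamycin 10 µg/mL final, low control DMSO vehicle only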
UCH37 inh – inhibitors of human deubiquitinating enzyme UCH37; purified proteasome/UCH37, Ub-AMC cleavage fluorescence; 330,000 compounds, 0.33% hits; Q9Y5K5; inhibition, % (no concentration beside the values);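 active means mean inhibition over replicate wells above about 20%, limit read from the data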;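 further: 0% = compound-free wells with enzyme and 100% = wells lacking proteasome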
Target sequence (Q9Y5K5 whole entry, looked up): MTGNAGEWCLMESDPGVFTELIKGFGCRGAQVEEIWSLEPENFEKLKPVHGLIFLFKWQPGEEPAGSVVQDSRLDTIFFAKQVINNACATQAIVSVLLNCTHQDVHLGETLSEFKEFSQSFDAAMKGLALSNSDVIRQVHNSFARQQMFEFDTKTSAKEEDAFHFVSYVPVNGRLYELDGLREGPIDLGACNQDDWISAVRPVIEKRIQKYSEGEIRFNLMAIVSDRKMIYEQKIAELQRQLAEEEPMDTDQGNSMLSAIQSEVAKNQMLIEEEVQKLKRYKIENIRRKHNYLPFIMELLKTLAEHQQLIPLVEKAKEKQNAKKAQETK
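assay system = human UCH37 enzyme supplied as purified proteasome complex | amount = proteasome at 0.15 nM in the dispensed enzyme solution | schedule = 30 min compound-proteasome preincubation then 25 min substrate reaction, room temperature | measured by = fluorescence, ex 355 nm, em 460 nm | benchmarks = no-proteasome wells (full inhibition) and compound-free wells (no inhibition)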
CHOP inhibitor – blocks CHOP induction under ER stress | inhibition, % at 10 µM | AID 2732 | CHO-K1 CHOP-promoter luciferase, tunicamycin-induced, 15-18 h | 220,000 compounds, 3.8% hits;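 active means compounds that reduced the stress-induced luciferase reporter signal by more than about 70% of percent inhibition, limit read from the data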;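 further: 0% = tunicamycin plus vehicle and 100% = wells without tunicamycin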
UPR CHOP act – activators of apoptotic arm of unfolded protein response (CHOP). CHO-CHOP luciferase reporter, UPR activation, luminescence; percent of tunicamycin response over DMSO baseline. activation, % at 10 µM. 330,000 compounds, 0.34% hits. AID 449763;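 active means at 10 µM dose, activation of 40% or more, normalized to positive control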;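 further: 100% = tunicamycin at 10 µg/mL and 0% = DMSO alone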
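Test system: CHO CHOP reporter cells. Input: 500 CHO-CHOP cells per well. Medium: F12 with 10% FBS. Technique: luciferase luminescence. Measure: percent activation relative to tunicamycin control. Dosing: 10 µM compound, 0.5% DMSO. Timing: 16-18 h cell attachment, then 6 h compound exposure, 37 °C.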
Starred values were filed as active, the others as inactive; i = inactive; x = not tested or not shown.

SMILES	CTSL1 counter	UPR XBP1 act	UCH37 inh	CHOP inhibitor	UPR CHOP act
Cc1ccc(NC2=NCC(Cc3ccc(Br)cc3)S2)cc1 (stereo unspecified)	1	3	1	74*	-2
Cc1cc(C)nc(SCc2ccc(C(=O)NN=Cc3ccncc3)cc2)n1	x	x	1	x	x
O=[N+]([O-])c1ccc(Sc2cccc[n+]2[O-])c2nonc12	x	x	15	108*	x
Cc1cc(NC(=O)/C(C#N)=C/c2ccc(-c3cccc(C(F)(F)F)c3)o2)n(-c2ccccc2)n1	-1	-1	-2	85*	0
CCc1cc(C(=O)Cc2cnn(-c3ccccc3)c2)c(O)cc1O	-4	-2	-15	77*	-2
CCCNS(=O)(=O)c1ccc(Oc2ncc(C(F)(F)F)cc2Cl)cc1	0	4	2	74*	0
Cc1nc(N2CCN(c3ccccc3)CC2)[nH]c(=O)c1CCC(C)C	-1	1	0	15	3
CCOC(=O)c1cnc(SCC(=O)Nc2cc(OC)cc(OC)c2)nc1N	-2	-4	-1	76*	1
N#CC(C#N)=C(Nc1ccc(F)cc1)SCc1cccc(F)c1	-1	2	1	85*	3
CO/N=C(\c1nonc1N)N1CCN(c2ccc([N+](=O)[O-])cc2Cl)CC1	2	-1	x	73*	-1
CCOc1ccc2nc(NCCNC(=O)C(C)C)c(C)cc2c1	0	0	-169	71*	2
Cc1ccccc1S(=O)(=O)N=C(c1ccccc1)N(C)C	x	x	5	x	x
N#Cc1c(-c2ccc(F)cc2)cc(-c2cccnc2)nc1N	1	5	x	88*	0
COc1cccc(OC)c1C(=O)Nc1nc2ccc([N+](=O)[O-])cc2s1	1	-2	21*	10	-1
COc1ccc(C=NNC(=O)c2ccc(Br)o2)cc1Cn1cc([N+](=O)[O-])cn1	x	x	0	x	x
CCCCCCCC(=O)NNC(=O)c1c(O)c2ccccc2[nH]c1=O	-1	1	3	70*	0
NC(=O)c1ccc(N=C2C(=O)Nc3ccc([N+](=O)[O-])cc32)cc1	109*	4	84*	12	1
Cc1cc(/C=C(\C#N)C(=O)O)c(C)n1C1CC1	2	1	21*	-3	3
CCCCNC(=O)C(C#N)=c1sc(=Cc2ccccc2OC(F)F)c(=O)n1CCCOC	x	x	-4	x	x
CC(=NCC1CCNCC1)C1=C(O)CC(C)(C)CC1=O	1	-3	-4	78*	-3
Cc1cc([N+](=O)[O-])nn1Cc1ccc(C(=O)NN=Cc2ccc(F)cc2)cc1	x	x	5	x	x
O=C(NCc1ccccc1)c1c(O)c2ccccc2[nH]c1=O	x	-2	3	x	5
CC12CCC(CC1=N/N=C1/NC(=O)/C(=C\c3cccc(Br)c3)S1)C2(C)C (stereo unspecified)	x	x	8	x	x
COc1ccc(C=NNc2ccc(S(=O)(=O)Nc3ccccc3C(=O)O)cc2[N+](=O)[O-])c(OC)c1	x	5	31*	x	0
CON=CC(c1ccc(Cl)nc1)S(=O)(=O)c1ccccc1 (stereo unspecified)	x	x	0	x	x
SMILES	CTSL1 counter	UPR XBP1 act	UCH37 inh	CHOP inhibitor	UPR CHOP act
COc1cc(CNC2CCCC2)cc(Cl)c1OCc1ccccc1Cl	0	14	2	74*	-2
COc1ccc(C2C3=C(CC(C)(C)CC3=O)N(CC(=O)O)C3=C2C(=O)CC(C)(C)C3)cc1OC	20*	-1	3	x	-1
Cc1ccc(C(C)C)c(OCCCN(C)Cc2ccccc2)c1	0	-1	4	75*	1
CC(=NNC(=O)CNC(=O)C(c1ccccc1)c1ccccc1)c1ccc(C)cc1	x	x	0	x	x
CC(C)CC(NC(=O)C(CC(C)C)NC(=O)OC(C)(C)C)C(N)=O (stereo unspecified)	6	-5	1	23	2
CCOC(=O)C1CCN(C(=O)C2CCN(c3nn4c(=O)cc(C)nc4s3)CC2)CC1	-4	-7	2	x	-2
CCN(CC)C(=O)CC(c1ccc(F)cc1)c1ccco1 (stereo unspecified)	49*	-5	0	-17	0
CSc1cccc(NC(=O)C(C)Sc2ccc(C)cc2)c1 (stereo unspecified)	0	0	2	78*	3
O=C(COC(=O)c1ccc([N+](=O)[O-])o1)NCc1ccc(F)cc1	x	-1	25*	x	1
O=C(Nc1ccccc1)ON=Cc1ccccc1Cl	x	x	2	x	x
COc1cccc(C=NNC(=O)C(C)n2nc(C)c([N+](=O)[O-])c2C)c1O (stereo unspecified)	x	x	2	x	x
O=C(Cc1ccc(Cl)cc1)Nc1ccccc1Sc1ccccc1	-2	-1	-19	75*	3
CC1=C(C(=O)OC(C)C)C2(O)C(=O)c3ccccc3C2(O)N1 (stereo unspecified)	-1	-1	14	-8	-2
Cn1c(Cn2nnc3ccccc32)nnc1SCC(=O)N1c2ccccc2CCc2ccccc21	0	0	4	22	2
Clc1cccc(-c2ccnc3nc(-n4cccc4)nn23)c1	0	1	-11	76*	-1
COc1cccc(C(=O)/C=C/Nc2ccc(S(=O)(=O)Nc3nc(C)cc(C)n3)cc2)c1	6	-6	-3	11	0
COC(=O)c1c(NC(=O)CCC(=O)O)sc2c1CCCCC2	-1	1	2	-8	1
CCOC(=O)N1CCN(C(=O)c2ccc3c(c2)N(C)C(=O)/C(=C\c2ccc(OCC)c(OC)c2)S3)CC1	20*	-3	3	x	-2
CCCCCc1cc(=O)oc2c(C(CCN3CCCC3)c3ccc(N(C)C)cc3)c(OC)cc(OC)c12 (stereo unspecified)	2	10	-1	43	4
COc1cc(NC(=O)c2n[nH]c(=O)c3ccccc23)cc(OC)c1	2	0	-9	17	0
CN(C)c1ccc(C=NNC(=O)c2cnc3ccccc3c2)cc1	x	x	5	x	x
COc1ccc(Cn2c(C)c(C)c(C#N)c2NC(=O)Nc2cccc(Cl)c2)cc1	3	13	5	81*	1
CC(C)(C)OC(=O)N1CCN(C(=O)c2ncn(Cc3ccccc3)c2C(=O)N2CCN(C(=O)OC(C)(C)C)CC2)CC1	x	9	29*	x	3
CCOc1ccc(C=NNC(=O)Cc2csc(Nc3cccc(C(F)(F)F)c3)n2)cc1	x	x	1	x	x
CC(C)c1c(C(=O)NN=Cc2ccccc2OCc2c(F)cccc2Cl)nnn1-c1nonc1N	x	x	2	x	x
CC(=NNc1ncc(Cl)cc1Cl)c1ccc(C#N)cc1	x	x	-15	x	x
CCN1/C(=C/c2ccc3cc(C)ccc3[n+]2CC)Sc2cc(C)ccc21	x	x	14	82*	x
O=C(NCc1ccco1)c1cc2n(n1)C(C(F)(F)F)CC(c1ccc(Cl)c(Cl)c1)N2 (stereo unspecified)	2	4	2	88*	0
